Measurements from PubChem BioAssay AID652011 (Sanford-Burnham Center for Chemical Genomics, 2013).
“And” between values parts separate entries of the source, which are not always exact repeats. Equal entries are not always repeated.

Each molecule was assayed against Endothelial PAS domain-containing protein 1 (Homo sapiens) (UniProt Q99814) (assay: HIF reporter inhibition across pancreatic and renal lines – cell-based, luminescence, MIAPaCa-2, 786-0, panel, SAR follow-up (AID 652011)). Settings: MIAPaCa-2/PANC HIF reporter, luciferase luminescence, desferoxamine, overnight, HIF2a PANC, run 1; at 99 µM (top of the series).
Endothelial PAS domain-containing protein 1 (Homo sapiens), sequence (Q99814 whole entry, looked up, the tested form may be a part): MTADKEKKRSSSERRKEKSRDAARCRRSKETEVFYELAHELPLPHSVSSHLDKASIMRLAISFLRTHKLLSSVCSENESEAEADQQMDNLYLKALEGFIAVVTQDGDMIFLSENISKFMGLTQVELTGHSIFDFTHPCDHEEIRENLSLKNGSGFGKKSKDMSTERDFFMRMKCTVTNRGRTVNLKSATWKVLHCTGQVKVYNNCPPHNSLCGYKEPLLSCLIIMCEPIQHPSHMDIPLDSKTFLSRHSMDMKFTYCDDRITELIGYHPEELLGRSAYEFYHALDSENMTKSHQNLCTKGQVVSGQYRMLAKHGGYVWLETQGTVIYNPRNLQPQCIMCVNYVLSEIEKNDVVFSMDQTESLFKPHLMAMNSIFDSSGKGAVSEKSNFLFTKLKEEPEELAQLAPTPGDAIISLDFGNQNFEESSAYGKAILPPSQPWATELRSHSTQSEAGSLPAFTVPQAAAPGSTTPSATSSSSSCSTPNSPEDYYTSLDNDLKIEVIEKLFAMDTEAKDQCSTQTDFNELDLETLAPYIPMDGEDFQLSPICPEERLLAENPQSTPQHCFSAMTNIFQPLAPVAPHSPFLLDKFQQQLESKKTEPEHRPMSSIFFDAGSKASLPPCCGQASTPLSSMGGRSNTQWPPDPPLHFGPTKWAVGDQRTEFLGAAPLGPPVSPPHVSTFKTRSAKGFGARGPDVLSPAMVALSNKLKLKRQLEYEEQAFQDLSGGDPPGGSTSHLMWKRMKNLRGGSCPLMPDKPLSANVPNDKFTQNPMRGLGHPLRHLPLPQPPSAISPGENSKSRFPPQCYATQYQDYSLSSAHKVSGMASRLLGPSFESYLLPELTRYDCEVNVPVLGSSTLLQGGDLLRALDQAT
In short: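 Reagent: Desferoxamine added before compound | Doses: Compounds from 10 mM and 0.3125 mM stocks, 1% DMSO final | Times: Overnight seeding and compound exposure, 37 °C, 5% CO2, 10-min detection | Measured by: One-Glo luciferase luminescence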
With CC(C)(C)c1ccc(-c2noc(CCC(=O)NCc3ccco3)n2)cc1 the inhibition was 86.1% and 78.5%. CC(C)(C)c1ccc(-c2noc(CCC(=O)NC3CC3)n2)cc1 was tested, and the inhibition was 53.7%. Molecule CCNC(=O)CCc1nc(-c2c(Cl)cccc2Cl)no1 has an inhibition of 53.6%. CCNC(=O)CCc1nc(-c2cccc(C)c2)no1 showed an inhibition of -22.1%. Molecule CC(C)(C)c1ccc(-c2noc(CCC(=O)Nc3ccccc3)n2)cc1 has an inhibition of 116%. Molecule CC(C)(C)c1ccc(-c2noc(CCC(=O)Nc3cccc([N+](=O)[O-])c3)n2)cc1 has an inhibition of 89.8%. Molecule CNC(=O)CCc1nc(-c2ccc(C)cc2)no1 has an inhibition of 40.9%. For COc1ccccc1NC(=O)CCc1nc(-c2ccc(C(C)(C)C)cc2)no1, the inhibition was 115%. CCNC(=O)CCc1nc(-c2cccc(OC)c2)no1 was tested, and the inhibition was 27.9%. For CC(C)(C)c1ccc(-c2noc(CCC(=O)NC3CCCC3)n2)cc1, the inhibition was 94.6%. With CC(C)CNC(=O)CCc1nc(-c2ccc(C(C)(C)C)cc2)no1 the inhibition was 63.8%. CCNC(=O)CCc1nc(-c2ccccc2C)no1 gave an inhibition of 27.8%. Work on COC(=O)CCc1nc(-c2ccc(C(C)(C)C)cc2)no1 yielded an inhibition of 123%. Molecule CC(C)(C)c1ccc(-c2noc(CCC(=O)N3CCOCC3)n2)cc1 has an inhibition of -33.9%. With CC(C)(C)NC(=O)CCc1nc(-c2ccc(C(C)(C)C)cc2)no1 the inhibition was 83.8%. CCc1ccc(-c2noc(CCC(=O)NC3CC3)n2)cc1 was tested, and the inhibition was -19.4%. With O=C(O)CCc1nc(-c2ccccc2)no1 the inhibition was 25.2%. Work on CNC(=O)CCc1nc(-c2ccc(C(C)(C)C)cc2)no1 yielded an inhibition of 65.3%. In the case of CC(C)(C)c1ccc(-c2noc(CCC(=O)N3CCCCC3)n2)cc1, the inhibition is reported as 103%. In the case of CNC(=O)CCc1nc(-c2ccc(OC)cc2)no1, the inhibition is reported as 36.2%. CC(C)(C)c1ccc(-c2noc(CCC(N)=O)n2)cc1 was tested, and the inhibition was 115% and 99.9%. With CCCCc1ccc(-c2noc(CCC(=O)NC3CC3)n2)cc1 the inhibition was -40.8%. In the case of O=C(CCc1nc(-c2ccccc2)no1)NC1CC1, the inhibition is reported as 66%. Molecule CCc1ccc(-c2noc(CCC(=O)NC(C)CC)n2)cc1 (stereo unspecified) has an inhibition of -89.5%. CCOc1ccc(-c2noc(CCC(=O)O)n2)cc1 gave an inhibition of 109%. CNC(=O)CCc1nc(-c2ccccc2)no1 was tested, and the inhibition was 11.4% and 50.7%. CCOc1ccccc1NC(=O)CCc1nc(-c2ccc(C(C)(C)C)cc2)no1 showed an inhibition of 117%. In the case of CC(C)c1ccc(-c2noc(CCC(=O)NC(C)(C)C)n2)cc1, the inhibition is reported as 57.4%. CCNC(=O)CCc1nc(-c2ccccc2)no1 was tested, and the inhibition was 21.2%. For CCCCc1ccc(-c2noc(CCC(=O)NC)n2)cc1, the inhibition was -53%. Molecule CCNC(=O)CCc1nc(-c2ccc(C(C)C)cc2)no1 has an inhibition of -50.6%.
